According to ChEMBL document CHEMBL1126283, “Thromboxane receptor antagonism combined with thromboxane synthase inhibition. 4. 8-[[(4-Chlorophenyl)sulfonyl]amino]-4-(3-(3-pyridinyl) propyl)octanoic acid and analogs” (J Med Chem, 1992):

Key:
Canis familiaris = species on record: Canis familiaris; test: Evaluated for contraction of dog saphenous vein; assay type: functional, organism-based; conditions: Canis lupus familiaris, read-out: pA2 (converted)
How it was run: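 Dog saphenous vein rings contracted with U 46619; antagonism expressed as pA2. Number of determinations = 1, with more than 12 rings per determination and a single drug concentration applied to each ring.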

Cavia porcellus [1] = test: Ex vivo inhibition of U-46,619-induced aggregation of guinea pig platelets after peroral administration of 10 mg/kg dose at 1 hr time; assay type: functional; conditions: route oral
How it was run: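 Fasted (12-16 h) male Hartley guinea pigs (350-400 g), 3-6 per group, dosed orally in a 3% fortified cornstarch suspension vehicle. At 1 h (or 6 h), animals under methoxyflurane anaesthesia were bled by cardiac puncture into citrate (0.0129 M final). PRP (500g, 7 min) was stirred 1 min at 37 °C, then U 46619 added. Result reported as EC50 drug-treated / EC50 vehicle.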

Thromboxane-A synthase = molecular target: T1, Thromboxane-A synthase (Homo sapiens, UniProt P24557); test: In vitro inhibition of Thromboxane A2 synthase
T1 sequence (P24557 whole entry): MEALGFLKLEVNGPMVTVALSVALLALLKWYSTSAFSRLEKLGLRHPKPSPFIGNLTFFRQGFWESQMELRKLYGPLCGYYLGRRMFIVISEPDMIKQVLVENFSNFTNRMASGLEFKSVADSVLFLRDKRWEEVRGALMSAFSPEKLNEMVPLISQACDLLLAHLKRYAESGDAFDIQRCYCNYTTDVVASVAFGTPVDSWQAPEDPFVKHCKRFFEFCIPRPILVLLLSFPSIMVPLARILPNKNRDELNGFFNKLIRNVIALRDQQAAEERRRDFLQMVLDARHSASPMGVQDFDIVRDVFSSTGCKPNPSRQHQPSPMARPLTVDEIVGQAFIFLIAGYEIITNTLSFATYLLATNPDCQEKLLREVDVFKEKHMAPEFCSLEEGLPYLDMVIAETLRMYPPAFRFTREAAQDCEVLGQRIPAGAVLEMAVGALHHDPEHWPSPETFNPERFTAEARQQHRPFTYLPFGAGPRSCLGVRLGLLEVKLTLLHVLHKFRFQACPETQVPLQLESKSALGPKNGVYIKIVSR

Homo sapiens [2] = species on record: Homo sapiens; test: Evaluated in vitro for the inhibition of U 46619 induced aggregation of platelet-rich plasma
How it was run: (§1)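 Antagonism of aggregation induced by the PGH2/TxA2 mimetic U 46619, run in human washed platelets (WP) and in platelet-rich plasma (PRP); IC50 reported. Values come from one or two determinations.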

Homo sapiens [3] = species on record: Homo sapiens; test: In vitro inhibition of U 46619 induced aggregation of washed platelets; how it was run: as §1
Homo sapiens [4] = species on record: Homo sapiens; test: In vitro inhibition of U 46619 induced aggregation of washed platelets(WP); how it was run: as §1
Cavia porcellus [5] = species on record: Cavia porcellus; test: Inhibition of bronchoconstriction in guinea pigs; assay type: functional; conditions: Lung
How it was run: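 Guinea pigs with cannulated trachea, ventilated at 40 strokes/min, given succinylcholine (1.0 mg/kg). Arachidonic acid priming dose 0.25 mg/kg iv, then 0.5 mg/kg iv. Test compound was then given as an iv bolus, with a 0.5 mg/kg AA challenge 5 min later. Peak insufflation pressure expressed as % of control. Five doses (0.1-1000 µg/kg), 6-8 animals per dose, ED50 derived.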

Cavia porcellus [6] = test: Ex vivo inhibition of U-46,619-induced aggregation of guinea pig platelets after peroral administration of 10 mg/kg dose at 6 hr time; assay type: functional; conditions: route oral
How it was run: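 Male Hartley guinea pigs (350-400 g), fasted 12-16 h, dosed orally in 3% fortified cornstarch suspension vehicle; groups of three to six. At 6 h, cardiac-puncture blood drawn under methoxyflurane into citrate (0.0129 M final). PRP obtained at 500g, 7 min. PRP preincubated 1 min at 37 °C with stirring, then U 46619 added. Aggregation ratio = EC50 drug-treated/EC50 vehicle-treated.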

SMILES: CC(C)(CC(CCCCNS(=O)(=O)c1ccc(Cl)cc1)CCCc1cccnc1)C(=O)O (centres undefined)
- Kb (Canis familiaris): 0.001 µM
- Concentration ratio (Cavia porcellus [1]): 8.7
- IC50 (Thromboxane-A synthase): 0.02 µM
- IC50 (Homo sapiens [2]): 3.7 µM
- IC50 (Homo sapiens [3]): 0.018 µM

SMILES: O=C(O)CCC(CCCCNS(=O)(=O)c1ccc(Cl)cc1)CCCn1ccnc1 (centres undefined)
- Kb (Canis familiaris): 0.0055 µM
- IC50 (Thromboxane-A synthase): 0.003 µM
- IC50 (Homo sapiens [2]): 3.7 µM
- IC50 (Homo sapiens [3]): 0.98 µM

SMILES: O=C(O)/C=C/C(CCCCNS(=O)(=O)c1ccc(Cl)cc1)CCCc1cccnc1 (centres undefined)
- IC50 (Thromboxane-A synthase): 0.01 µM
- IC50 (Homo sapiens [2]): 0.77 µM
- IC50 (Homo sapiens [3]): 0.07 µM

SMILES: O=S(=O)(NCCCCC(CCCO)CCCc1cccnc1)c1ccc(Cl)cc1 (centres undefined)
- IC50 (Thromboxane-A synthase): 0.07 µM
- IC50 (Homo sapiens [3]): 2.36 µM

SMILES: NC(=O)CCC(CCCCNS(=O)(=O)c1ccc(Cl)cc1)CCCc1cccnc1 (centres undefined)
- IC50 (Thromboxane-A synthase): 0.06 µM
- IC50 (Homo sapiens [3]): > 10 µM

SMILES: O=C(O)CCC(CCCCNS(=O)(=O)c1ccc(Cl)cc1)CCCc1ccc[n+]([O-])c1 (centres undefined)
- Kb (Canis familiaris): 0.00741 µM
- IC50 (Thromboxane-A synthase): 0.003 µM
- IC50 (Homo sapiens [2]): 8.7 µM
- IC50 (Homo sapiens [3]): 0.5 µM

SMILES: O=C(O)CCC(CCCCNS(=O)(=O)c1ccc2ccccc2c1)CCCc1cccnc1 (centres undefined)
- IC50 (Thromboxane-A synthase): 0.0015 µM
- IC50 (Homo sapiens [2]): 2.8 µM
- IC50 (Homo sapiens [3]): 0.24 µM

SMILES: O=C(O)CCC(CCCCNS(=O)(=O)c1ccc(F)cc1)CCCc1cccnc1 (centres undefined)
- IC50 (Thromboxane-A synthase): 0.001 µM
- IC50 (Homo sapiens [2]): > 30 µM
- IC50 (Homo sapiens [3]): 0.108 µM

SMILES: O=C(O)CCC(C/C=C/c1cccnc1)CCCCNS(=O)(=O)c1ccc(Cl)cc1 (centres undefined)
- Kb (Canis familiaris): 0.000603 µM
- IC50 (Thromboxane-A synthase): 0.007 µM
- IC50 (Homo sapiens [2]): 1.19 µM
- IC50 (Homo sapiens [3]): 0.027 µM

SMILES: O=C(O)CCC(CCCCNS(=O)(=O)c1ccc(Cl)cc1)CCn1ccnc1 (centres undefined)
- Kb (Canis familiaris): 0.0347 µM
- IC50 (Thromboxane-A synthase): 0.04 µM
- IC50 (Homo sapiens [3]): 1.52 µM

SMILES: CC(CC(CCCCNS(=O)(=O)c1ccc(Cl)cc1)CCCc1cccnc1)C(=O)O (centres undefined)
- Kb (Canis familiaris): 0.00148 µM
- Concentration ratio (Cavia porcellus [1]): 9
- IC50 (Thromboxane-A synthase): 0.003 µM
- IC50 (Homo sapiens [2]): 2.9 µM
- IC50 (Homo sapiens [3]): 0.053 µM

SMILES: O=C(O)C(CCCCNS(=O)(=O)c1ccc(Cl)cc1)CCCc1cccnc1 (centres undefined)
- IC50 (Homo sapiens [4]): 9.3 µM
- IC50 (Thromboxane-A synthase): 0.09 µM

SMILES: O=C(O)C(=O)NC(CCCCNS(=O)(=O)c1ccc(Cl)cc1)CCCc1cccnc1 (centres undefined)
- Kb (Canis familiaris): 0.00186 µM
- IC50 (Thromboxane-A synthase): 0.15 µM
- IC50 (Homo sapiens [2]): 11.3 µM
- IC50 (Homo sapiens [3]): 0.59 µM

SMILES: Cc1ccncc1CCCC(CCCCNS(=O)(=O)c1ccc(Cl)cc1)CCC(=O)O (centres undefined)
- IC50 (Thromboxane-A synthase): 0.001 µM
- IC50 (Homo sapiens [2]): 4.86 µM
- IC50 (Homo sapiens [3]): 0.006 µM

SMILES: [N-]=[N+]=Nc1ccc(S(=O)(=O)NCCCCC(CCCc2cccnc2)CCC(=O)O)cc1 (centres undefined)
- IC50 (Thromboxane-A synthase): 0.004 µM
- IC50 (Homo sapiens [2]): 2 µM
- IC50 (Homo sapiens [3]): 0.035 µM

SMILES: CS(=O)(=O)c1ccc(S(=O)(=O)NCCCCC(CCCc2cccnc2)CCC(=O)O)cc1 (centres undefined)
- IC50 (Thromboxane-A synthase): 0.004 µM
- IC50 (Homo sapiens [3]): > 10 µM

SMILES: O=S(=O)(NCCCCC(CCCc1cccnc1)CCC1N=NN=N1)c1ccc(Cl)cc1 (centres undefined)
- Kb (Canis familiaris): 0.000468 µM
- Concentration ratio (Cavia porcellus [1]): 10
- IC50 (Thromboxane-A synthase): 0.005 µM
- IC50 (Homo sapiens [2]): 0.91 µM
- IC50 (Homo sapiens [3]): 0.022 µM

SMILES: O=C(O)CCC(CCCCNS(=O)(=O)c1ccc(C(F)(F)F)cc1)CCCc1cccnc1 (centres undefined)
- IC50 (Thromboxane-A synthase): 0.002 µM
- IC50 (Homo sapiens [2]): 0.61 µM
- IC50 (Homo sapiens [3]): 0.23 µM

SMILES: O=C(O)CSC(CCCCNS(=O)(=O)c1ccc(Cl)cc1)CCCc1cccnc1 (centres undefined)
- ED50 (Cavia porcellus [5]): 7.42 µg/kg
- Kb (Canis familiaris): 0.000269 µM
- Concentration ratio (Cavia porcellus [1]): 33
- IC50 (Thromboxane-A synthase): 0.002 µM
- IC50 (Homo sapiens [2]): 0.4 µM
- IC50 (Homo sapiens [3]): 0.006 µM

SMILES: CCOC(=O)CCC(CCCCNS(=O)(=O)c1ccc(Cl)cc1)CCCc1cccnc1 (centres undefined)
- Concentration ratio (Cavia porcellus [1]): 3

SMILES: O=C(O)COC(CCCCNS(=O)(=O)c1ccc(Cl)cc1)CCCc1cccnc1 (centres undefined)
- Concentration ratio (Cavia porcellus [1]): 2.6
- IC50 (Thromboxane-A synthase): 0.018 µM
- IC50 (Homo sapiens [2]): 1.6 µM
- IC50 (Homo sapiens [3]): 0.015 µM

SMILES: COc1ccc(S(=O)(=O)NCCCCC(CCCc2cccnc2)CCC(=O)O)cc1 (centres undefined)
- IC50 (Thromboxane-A synthase): 0.003 µM
- IC50 (Homo sapiens [2]): 1.34 µM
- IC50 (Homo sapiens [3]): 0.22 µM

SMILES: O=C(O)CC(CCCCNS(=O)(=O)c1ccc(Cl)cc1)CCCc1cccnc1 (centres undefined)
- Kb (Canis familiaris): 0.00372 µM
- IC50 (Thromboxane-A synthase): 0.007 µM
- IC50 (Homo sapiens [3]): 0.2 µM

SMILES: Cc1ccc(S(=O)(=O)NCCCCC(CCCc2cccnc2)CCC(=O)O)cc1 (centres undefined)
- Kb (Canis familiaris): 0.00155 µM
- IC50 (Thromboxane-A synthase): 0.001 µM
- IC50 (Homo sapiens [2]): 15.2 µM
- IC50 (Homo sapiens [3]): 0.058 µM

SMILES: O=C(O)CCC(CCCCNS(=O)(=O)c1ccc(Cl)cc1)CCOc1cccnc1 (centres undefined)
- ED50 (Cavia porcellus [5]): 5.2 µg/kg
- Concentration ratio (Cavia porcellus [6]): >100
- Kb (Canis familiaris): 0.000398 µM
- Concentration ratio (Cavia porcellus [1]): >100
- IC50 (Thromboxane-A synthase): 0.003 µM
- IC50 (Homo sapiens [2]): 0.28 µM
- IC50 (Homo sapiens [3]): 0.013 µM

SMILES: O=C(O)CCC(CCCCNS(=O)(=O)c1ccc(Cl)cc1)CCCc1cccnc1 (centres undefined)
- ED50 (Cavia porcellus [5]): 5.75 µg/kg
- Concentration ratio (Cavia porcellus [6]): 11.8
- Concentration ratio (Cavia porcellus [1]): 27.3
- IC50 (Thromboxane-A synthase): 0.02 µM

SMILES: O=C(O)CCCCO/N=C(/c1cccnc1)c1cccc(C(F)(F)F)c1 [RIDOGREL]
- ED50 (Cavia porcellus [5]): 48.3 µg/kg
- Concentration ratio (Cavia porcellus [1]): 5.6
